Reference: paper PMC9033243 (RSC Advances, 2021)

Assays:
[1] = target: T1, E. coli PBP 1b (Escherichia coli, UniProt P02919); experiment: Lipid II-based in vitro transglycosylation assay; format: biochemical; settings: read-out: Inhibition of PBP 1b activity at 50 μM
T1 sequence (P02919 1-844): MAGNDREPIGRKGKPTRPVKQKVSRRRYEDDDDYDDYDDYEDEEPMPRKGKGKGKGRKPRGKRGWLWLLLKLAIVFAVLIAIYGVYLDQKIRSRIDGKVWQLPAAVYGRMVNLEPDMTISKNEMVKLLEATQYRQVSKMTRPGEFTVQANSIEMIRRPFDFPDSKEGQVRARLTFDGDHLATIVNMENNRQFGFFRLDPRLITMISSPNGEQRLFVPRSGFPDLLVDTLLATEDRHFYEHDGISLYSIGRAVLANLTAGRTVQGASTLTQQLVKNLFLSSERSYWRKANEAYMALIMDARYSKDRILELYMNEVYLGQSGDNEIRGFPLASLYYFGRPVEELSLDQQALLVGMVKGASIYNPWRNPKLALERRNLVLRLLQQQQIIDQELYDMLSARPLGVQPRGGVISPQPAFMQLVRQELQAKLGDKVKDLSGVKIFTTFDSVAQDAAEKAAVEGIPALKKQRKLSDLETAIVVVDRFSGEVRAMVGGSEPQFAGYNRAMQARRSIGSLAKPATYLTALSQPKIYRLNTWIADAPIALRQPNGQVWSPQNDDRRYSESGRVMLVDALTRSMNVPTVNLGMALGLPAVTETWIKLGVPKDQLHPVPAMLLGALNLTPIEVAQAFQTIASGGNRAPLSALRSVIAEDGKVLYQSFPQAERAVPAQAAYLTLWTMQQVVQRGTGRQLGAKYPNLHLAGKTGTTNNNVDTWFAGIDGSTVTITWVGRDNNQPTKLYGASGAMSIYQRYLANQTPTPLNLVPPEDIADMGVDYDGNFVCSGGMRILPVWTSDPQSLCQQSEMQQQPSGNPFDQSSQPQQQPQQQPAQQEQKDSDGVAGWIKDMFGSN
How it was run: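 E. coli PBP 1b (13.2 nM) is preincubated with test compound for 5 min at 30 °C. Buffer: 50 mM HEPES pH 7.5, 200 mM NaCl, 10 mM CaCl2, 0.08% decyl PEG, 10% DMSO, 15% methanol, 2 U μL−1 muramidase. Dansyl-lipid II (5 μM) is added for 5 min at 30 °C. Moenomycin A (1 μM, 10 min) quenches […]. Read by anion-exchange HPLC, in duplicate. IC50 from Hill fit; Ki via IC50 = Ki(1 + [s]/Km), Km = 1.8 μM.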

[2] = tested on: E. coli (25922); experiment: Antimicrobial susceptibility test; format: cell-based; settings: Escherichia coli, 18 h, read-out: MIC E. coli (25922)
How it was run: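 Exponential-phase cells diluted to about 5 × 10^5 cfu mL−1, in CA-MHB for S. aureus ATCC 29213 and MHB for E. coli ATCC 25922. Test compound serially diluted in DMSO from a DMSO stock; final DMSO 1% (v/v), with 1% DMSO controls. After 37 °C for 18 h, OD600 is read and % inhibition taken against controls. MIC is the lowest concentration giving ≥90% inhibition. Three independent assays.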

Structure (SMILES): C=C(C/C=C(\C)CCC=C(C)C)CCC(C)(C)/C=C/CC/C(C)=C\CO[C@H](COP(=O)(O)O[C@H]1O[C@H](C(N)=O)[C@@](C)(O)[C@H](OC(N)=O)[C@H]1O[C@@H]1O[C@H](CO[C@@H]2O[C@H](CO)[C@@H](O)[C@H](O)[C@H]2O)[C@@H](O[C@@H]2O[C@H](C)[C@@H](O[C@@H]3O[C@H](C(=O)NC4=C(O)CCC4=O)[C@H](O)[C@H](O)[C@H]3O)[C@H](O)[C@H]2NC(C)=O)[C@H](O)[C@H]1NC(C)=O)C(=O)O [Moenomycin A]
- inhibition at 50 µM [1]: 100%
- MIC [2]: > 96 µg/mL
